HTRA1 inh = HTRA1 serine protease inhibitors, primary screen, biochemical, fluorescence polarization, HTS. Q92743. 340,000 tested, 0.5% active. recombinant HTRA1, FP-rhodamine activity-based probe. inhibition, % at 5.96 µM; in the data active = inhibition above about 36%;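 note: 0% = enzyme with DMSO and 100% = wells lacking enzyme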
Target sequence (Q92743 whole entry, looked up): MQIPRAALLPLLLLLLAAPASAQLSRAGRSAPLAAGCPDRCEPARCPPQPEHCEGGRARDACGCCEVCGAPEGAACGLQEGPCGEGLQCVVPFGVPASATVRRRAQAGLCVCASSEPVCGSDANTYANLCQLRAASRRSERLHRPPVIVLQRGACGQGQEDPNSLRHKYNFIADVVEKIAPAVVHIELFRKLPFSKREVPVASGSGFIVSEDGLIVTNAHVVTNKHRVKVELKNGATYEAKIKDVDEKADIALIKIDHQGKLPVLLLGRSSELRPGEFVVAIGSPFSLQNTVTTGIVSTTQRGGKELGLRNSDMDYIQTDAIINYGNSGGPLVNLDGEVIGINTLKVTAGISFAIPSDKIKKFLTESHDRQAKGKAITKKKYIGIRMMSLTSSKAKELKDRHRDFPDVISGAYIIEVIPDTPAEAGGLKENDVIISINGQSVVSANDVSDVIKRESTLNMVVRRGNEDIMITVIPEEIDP
Tn6 DDE FP = inhibitors of Tn6 peptide binding to fibrin DD(E), primary screen, biochemical, fluorescence polarization, human fibrin, Tn6 probe; 370,000 tested, 0.21% active; inhibition, % at 8.3 µM; Fibrinogen beta chain (Homo sapiens), P02675; AID 720509, 2013; Fibrin DD(E) TRITC-Tn6 fluorescence polarization displacement;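 active = inhibition above a per-campaign cutoff: mean of compounds within control limits plus 3 SD, cut at about 15% in these data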;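 note: 0% = median of all compound wells on the plate and 100% = blocking peptide control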
TCR CD3 inh = inhibitors of human TCR-CD3 interaction, primary screen, biochemical, fluorescence, TAMRA-labeled TCR probe. inhibition, % at 9.4 µM. 360,000 tested, 0.37% active. AID 651800, 2012; in the data active = inhibition above about 19%;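 note: recombinant mutant TCR 2C K166C tagged with TAMRA read by polarization; 0% = receptor in buffer alone and 100% = receptor with positive control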
ABHD4 inh = ABHD4 inhibitors, primary screen, biochemical, fluorescence polarization, mouse; (Lyso)-N-acylphosphatidylethanolamine lipase (Mus musculus), Q8VD66; purified mABHD4, FP-Rh probe fluorescence polarization; inhibition, % at 8.92 µM; 370,000 tested, 0.54% active; AID 720543, 2013;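 active = inhibition exceeding the mean over every tested compound plus 3 SD, cut at about 30% in these data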;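 note: 0% = plate median of compound wells and 100% = S159A mutant with DMSO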
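Test system: mABHD4 protein | Buffer or medium: HEPES pH 7.0 buffer, 150 mM NaCl, 0.01% Pluronic F-127 | Probe or stimulus: FP-Rh fluorescent activity-based probe, added after compound pre-incubation | Timing: Pre-incubation 45 min, probe exposure 60 min, at 25 °C | Technique: Fluorescence polarization, excitation 525 nm, emission 598 nm, BODIPY TMR filters | Repeats: Single well per compound (singlicate)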
Tn7 DDE FP = inhibitors of Tn7 peptide binding to fibrin DD(E), primary screen, biochemical, fluorescence polarization, human fibrin, Tn7 probe; Fibrinogen beta chain (Homo sapiens), P02675; FP displacement of FITC-Tn7 peptide from fibrin DD(E); 0% = median of compound wells per plate; inhibition, % at 8.3 µM; 370,000 tested, 0.13% active;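 active = inhibition above the mean of compounds falling within the control limits plus 3 SD of them, cut at about 14% in these data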;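 note: 0% = plate median of compound wells and 100% = 10 µM Aha-Tn7 peptide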
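assay system = human clot-derived fibrin DD(E) complex | quantity = Fibrin-DD(E) at 2 µM final | timing = 10 min preincubation, 3 h with tracer, room temperature | signal = fluorescence polarization | measure = percent inhibition | benchmarks = high control wells with 10 µM unlabelled Aha-Tn7 peptide (full inhibition) | replicates = singlicate testing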
SIAE inh = human SIAE inhibitors, primary screen, biochemical, fluorescence polarization, FP-Rh probe, 1536-well HTS; AID 1053197, 2014; 370,000 tested, 0.69% active; inhibition, % at 9.66 µM; SIAE FP-Rh probe binding; Sialate O-acetylesterase (Homo sapiens), Q9HAT2;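 active = inhibition above a cutoff: mean of compounds within the control limits plus 3 SD of those, cut at about 17% in these data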;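 note: 0% = plate median of compound wells and 100% = probe without SIAE protein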
ABHD4 confirm = ABHD4 inhibitors, retest, confirmation, biochemical, fluorescence polarization, mouse; shares compounds with ABHD4 inh; purified mABHD4, FP-Rh probe fluorescence polarization; inhibition, % at 8.92 µM; 1,800 tested, 55% active;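 active = mean inhibition across replicates above the hit cutoff set in the primary screen, cut at about 30% in these data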;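 note: 0% = wild-type ABHD4 with DMSO and 100% = catalytically dead S159A mutant with DMSO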
SIAE inh conf = human SIAE inhibitors, retest, confirmation, biochemical, fluorescence polarization, FP-Rh probe, triplicate; 2,300 tested, 13% active; inhibition, % at 9.66 µM; AID 1117263, 2014; SIAE FP-Rh activity-based probe; shares compounds with SIAE inh;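 active = mean inhibition of the replicates above the hit cutoff set in the primary screen, cut at about 17% in these data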;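 note: 0% = SIAE with DMSO and probe and 100% = probe without SIAE; inhibitors lower polarization as more probe stays unbound to SIAE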
* hit, by the source's call; . = not tested or not shown; + = active, no number. An excerpt weighted towards active compounds, which were near 1.8% of everything screened.

SMILES	HTRA1 inh	Tn6 DDE FP	TCR CD3 inh	ABHD4 inh	Tn7 DDE FP	SIAE inh	ABHD4 confirm	SIAE inh conf
C/C(=N\O)c1cc(Cl)cc(Cl)c1O	0.8	-4.4	-3.7	6.6	4.1	24.8*	.	30.3*
COc1cc(/C=C2/C(=O)NN(c3cccc(C)c3)C2=O)cc([N+](=O)[O-])c1O	26.4	2.0	5.4	28.3	4.9	1.0	.	.
COc1cc(/C=N/NC(=O)CCn2c3ccccc3c3ccccc32)ccc1O	-11.2	-0.2	0.4	-5.7	4.2	18.2*	.	11.8
CCN1CCN(S(=O)(=O)c2ccc(Cl)c(C(=O)N(C)CCOc3ccc(Cl)cc3)c2)CC1	-3.0	-2.6	-0.6	-0.6	-8.3	19.7*	.	0.7
C=CCN1[C@H](CC(C)C)COc2cc(N3CCSCC3)ccc2S1(=O)=O	.	0.2	.	-0.8	-1.9	-0.3	.	.
CC(=O)N1CCc2c1cccc2S(=O)(=O)NC(CC(C)C)C(=O)Nc1ccc(Cl)c(Cl)c1 (configuration not stated)	.	-9.1	.	-1.2	6.3	-3.0	.	.
COc1ccc(OC)c(N/C(C)=C/C(=O)c2ccncc2)c1	13.0	12.8	4.8	49.5*	5.6	20.6*	1.3	2.9
CCOC(=O)N1C(=O)C[C@](Sc2ccc(OC)cc2)(C(=O)N2CCN(c3ncccn3)CC2)[C@H]1c1ccc(OC)cc1	.	-7.4	.	-0.5	3.5	5.6	.	.
COc1ccc(C(C)=NNC(=O)c2cccc(S(=O)(=O)N3CCCC3)c2)cc1	-3.0	5.0	3.5	6.1	0.6	1.9	.	.
O=C(c1ccc(F)cc1Cl)N1CCCC(c2nc(-c3cccs3)no2)C1 (configuration not stated)	.	5.0	.	0.8	-2.3	-1.8	.	.
Cc1[nH]c2ccccc2c1N=Nc1ccccc1C(=O)O	31.5	-8.7	2.5	56.3*	5.4	34.4*	68.5*	9.8
Cc1ccc(NC(=O)CN2C(=O)S/C(=C/c3ccc(O)c([N+](=O)[O-])c3)C2=O)cc1C	9.6	-2.0	10.5	50.6*	-0.8	24.9*	62.9*	4.0
COc1ccc(Nc2nc(NC(C)(C)C)nc(N3CCOCC3)n2)c(OC)c1	-3.6	6.6	3.6	6.2	-4.3	2.7	.	.
O=c1c2cn[nH]c2[nH]c(=S)n1-c1ccccc1	5.7	6.9	-5.8	12.3	13.5	2.8	.	.
CC(C)CN1CN2Cc3cc(F)ccc3C2CS1(=O)=O (configuration not stated)	.	2.9	.	3.2	-3.1	-1.6	.	.
O=C(NNC(=O)c1ccncc1)c1ccccc1	-6.5	-0.8	-0.5	-2.4	-0.5	0.9	.	.
Nc1cc(Cl)nc(N/N=C/c2ccc([N+](=O)[O-])cc2)n1	-4.8	-13.7	7.1	4.1	-5.0	7.0	.	.
COc1ccc(NC(=O)CSc2nc3c(c(=O)n2C)SCC3)cc1OC	3.0	2.3	-4.0	-2.5	0.9	0.8	.	.
N#C/C(=C\c1cccnc1)C(=O)Nc1ccc(C(=O)O)cc1	4.0	-14.0	1.4	-6.2	-7.3	-3.5	.	.
COc1ccc(/C=N/NC(=O)c2cc3c(OC)ccc(OC)c3[nH]2)cc1O	16.6	-22.1	-3.4	32.7*	1.6	23.7*	46.9*	10.8
CCCCC(CC)CO (configuration not stated)	1.2	3.7	13.8	-0.9	-2.5	2.0	.	.
COC(=O)c1ccc(CC(=O)c2c(C)cc(O)cc2O)o1	6.2	3.1	9.9	38.2*	-8.3	24.2*	11.2	5.4
O=C(N/N=C/c1c(O)n(Cc2ccccc2)c(=O)c2ccccc12)c1cccnc1	23.1	-13.7	3.0	62.2*	-9.1	26.0*	73.0*	12.4
C[C@@H]1CN(c2ccc(N3CCNC[C@@H]3C)cc2C#N)CCN1Cc1ccccc1	.	1.7	7.0	9.7	6.2	19.5*	.	3.5
O=C(CSc1nc2ccccc2s1)Nc1ccc(Cl)c(C(=O)O)c1	-1.3	2.9	-1.7	-12.3	10.3	-0.4	.	.
SMILES	HTRA1 inh	Tn6 DDE FP	TCR CD3 inh	ABHD4 inh	Tn7 DDE FP	SIAE inh	ABHD4 confirm	SIAE inh conf
O=C(NC1CCC1)c1ccc(C#Cc2cccc(F)c2)nc1	.	-8.1	.	8.7	1.8	5.3	.	.
CCOC(=O)N1CCN(C(=O)c2ccc3c(SCC(=O)O)c4c(nc3c2)CCCC4)CC1	1.2	.	.	.	.	.	.	.
Cc1ccc(NC(=O)CCCN2C(=O)/C(=C/C=C/c3ccccc3)SC2=S)cc1	-36.8	-2.1	1.3	-4.2	-5.1	-2.5	.	.
CCc1ccc(CNCC(=O)N2CCC3(CC2)OCCO3)s1	.	-2.5	.	-0.6	3.9	8.9	.	.
O=C(O)Cc1c[nH]c2cccc(O)c12	8.8	-1.9	12.9	53.1*	-6.2	22.8*	22.7	11.7
O=S(=O)(Nc1ccc(O)c2ncccc12)c1ccccc1F	.	-1.2	29.4*	39.2*	-1.3	28.9*	42.0*	10.4
C[C@@H]1ON(C)[C@H]2C[C@H]3c4[nH]c5c(-c6ccccc6)cccc5c4CCN3C(=O)[C@@H]12	.	7.7	-2.5	7.4	-7.2	1.9	.	.
O=C(N/N=C/c1cccc(OCc2ccccc2)c1)c1ccc(Br)cc1	-17.8	-1.2	5.7	-8.4	0.8	3.5	.	.
COc1ccc(-c2nc(NC(=O)c3[nH]c(C)c(C(C)=O)c3C)sc2C)cc1	-14.8	-9.4	2.6	4.5	-3.6	26.7*	.	-2.4
COc1ccc(Cn2c(O)c(/C=N/NC(=O)c3cccnc3)c3ccccc3c2=O)cc1	10.5	-17.1	-0.1	31.5*	-2.4	29.4*	44.9*	6.6
Oc1ccc2c(c1)OCC1(O)Cc3cc(O)c(O)cc3C21 (configuration not stated)	30.5	+	.	110.1*	28.3*	+	128.9*	+
Cc1cc[n+](-c2[nH]c(=O)sc2/C=N/NC([S-])=Nc2ccccc2)cc1C	21.9	0.1	12.4	31.3*	12.6	19.2*	28.0	3.4
COC(=O)CSc1nnc(-c2ccc(NS(=O)(=O)c3ccc(C)c(C)c3)cc2)o1	.	-1.5	.	3.5	3.4	-1.1	.	.
